The source of these data is ChEMBL document CHEMBL5038590, “Discovery of G Protein-Biased Ligands against 5-HT7R” (J Med Chem, 2021).

Structures are written as SMILES.

Data set [1] has as its target T1, 5-hydroxytryptamine receptor 1A (Homo sapiens, UniProt P08908).
T1 sequence (P08908 whole entry): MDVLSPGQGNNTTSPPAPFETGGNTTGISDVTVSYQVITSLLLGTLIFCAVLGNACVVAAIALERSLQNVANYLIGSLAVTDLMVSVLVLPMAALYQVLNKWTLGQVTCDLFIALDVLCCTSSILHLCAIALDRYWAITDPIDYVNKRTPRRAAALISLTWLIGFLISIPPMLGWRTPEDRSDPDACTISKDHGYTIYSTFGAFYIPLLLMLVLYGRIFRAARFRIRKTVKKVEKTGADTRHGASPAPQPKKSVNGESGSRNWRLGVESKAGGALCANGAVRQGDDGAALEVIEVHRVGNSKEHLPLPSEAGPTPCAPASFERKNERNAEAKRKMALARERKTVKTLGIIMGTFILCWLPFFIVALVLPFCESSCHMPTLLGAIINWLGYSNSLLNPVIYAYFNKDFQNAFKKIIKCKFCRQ
In words: Binding affinity to 5-HT1AR (unknown origin). Put shortly: (§1)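 Run by the NIMH Psychoactive Drug Screening Program as competition radioligand binding on crude membranes of cells expressing the recombinant receptor. Eleven dilutions (0.05 nM–50 μM, prepared at 5× assay concentration) were made in 50 mM Tris-HCl, 10 mM MgCl₂, 1 mM EDTA, pH 7.4. Incubation was 1.5 h at rt in the dark, followed by GF/B filtration (0.3% PEI) and scintillation counting. IC₅₀ was converted to Ki; at least triplicate.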

Data set [2] can be described thus: AUClast in ICR mouse plasma at 1 mg/kg, iv measured upto 8 hrs by LC-MS/MS analysis. It counts as ADME, organism-based. The arrangement: route intravenous, dose 1 mg/kg, time <=8. Put shortly:
(§2)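 Male ICR mice, 7–8 weeks, 30 ± 5 g; single dose 1 mg/kg iv or 10 mg/kg ip (n = 4 each). Carotid artery blood at 0, 0.08 (iv only), 0.25, 0.5, 1, 2, 4, 6, 8 h. Plasma precipitated with acetonitrile containing internal standard, quantified by LC–MS/MS. Parameters by non-compartmental analysis; AUClast by trapezoidal rule; values mean ± SD.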

The test system of data set [3] is Mus musculus. In words: Effect on shank3-/- mouse model of autism spectrum disorder assessed as time taken for duration of self grooming at 5 mg/kg, ip pretreated for 10 mins in presence of SB269970 followed by compound addition and measured after 30 mins under 40 lux lighting (reference value: 224 +/- 47.4 sec). It counts as functional. Particulars: 0.5 h.
In another data set the target is CYP2C9 (Homo sapiens, UniProt P11712). In words: Inhibition of CYP2C9 in human liver microsomes assessed as remaining activity at 10 uM using diclofenac as substrate preincubated for 5 mins followed by addition of NADPH generating system and incubated for 15 mins by LC/MS relative to control. Type of data set: ADME. Particulars: probe diclofenac, time 20 min, read-out: Activity. Put shortly: (§3)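 Human liver microsomes (0.25 mg/mL) in 0.1 M phosphate pH 7.4 with a five-substrate cocktail: phenacetin 50 μM, diclofenac 10 μM, S-mephenytoin 100 μM, dextromethorphan 5 μM, midazolam 2.5 μM. Compound at 0 (control) or 10 μM. Preincubated 5 min at 37 °C, NADPH-generating system added, 15 min at 37 °C. Stopped with acetonitrile plus internal standard; substrate metabolites measured by LC/MS.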

For data set [4], the target named is 5-hydroxytryptamine receptor 6 (Homo sapiens, UniProt P50406). Put plainly: Binding affinity to 5-HT6R (unknown origin). Summed up: as §1
A short description of data set [5]: Tmax in ICR mouse plasma at 10 mg/kg, ip measured upto 8 hrs by LC-MS/MS analysis. Type of data set: ADME, organism-based. Put shortly: as §2
The next data set has as its target CYP2C19 (Homo sapiens, UniProt P33261). In words: Inhibition of CYP2C19 in human liver microsomes assessed as remaining activity at 10 uM using S-mephenytoin as substrate preincubated for 5 mins followed by addition of NADPH generating system and incubated for 15 mins by LC/MS relative to control. It counts as ADME. Particulars: probe S-mephenytoin, time 20 min, read-out: Activity. Put shortly:
as §3

Data set [6] is described as follows: AUClast in ICR mouse plasma at 10 mg/kg, ip measured upto 8 hrs by LC-MS/MS analysis. Type of data set: ADME, organism-based. The arrangement: route intraperitoneal, dose 10 mg/kg, time <=8. Summed up: as §2
Data set [7] concerns Mus musculus. In words: Effect on shank3-/- mouse model of autism spectrum disorder assessed as time taken for duration of self grooming at 5 mg/kg, ip after 30 mins under 40 lux lighting (reference value: 224 +/- 47.4 sec). It counts as functional. To be noted: 0.5 h.
For data set [8], the target named is 5-hydroxytryptamine receptor 2A (Homo sapiens, UniProt P28223). Put plainly: Binding affinity to 5-HT2AR (unknown origin). Summed up:
as §1

Data set [9] has as its target T2, 5-hydroxytryptamine receptor 3A (Homo sapiens, UniProt P46098).
T2 sequence (P46098 whole entry): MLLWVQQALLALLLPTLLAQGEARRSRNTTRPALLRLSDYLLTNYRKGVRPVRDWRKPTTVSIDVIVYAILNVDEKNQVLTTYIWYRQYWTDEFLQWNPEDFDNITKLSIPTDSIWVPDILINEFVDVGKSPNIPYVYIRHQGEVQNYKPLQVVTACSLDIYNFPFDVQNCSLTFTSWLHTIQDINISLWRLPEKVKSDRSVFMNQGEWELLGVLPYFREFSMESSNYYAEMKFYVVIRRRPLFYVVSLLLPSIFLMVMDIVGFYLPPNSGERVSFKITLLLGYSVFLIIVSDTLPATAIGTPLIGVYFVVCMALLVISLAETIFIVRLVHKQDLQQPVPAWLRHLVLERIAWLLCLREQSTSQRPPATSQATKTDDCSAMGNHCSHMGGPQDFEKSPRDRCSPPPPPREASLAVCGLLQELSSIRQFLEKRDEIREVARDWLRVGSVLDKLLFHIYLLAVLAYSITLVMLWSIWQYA
In words: Binding affinity to 5-HT3R (unknown origin). Summed up: as §1

Data set [10] can be described thus: Bioavailability in ICR mouse plasma at 10 mg/kg, ip measured upto 8 hrs by LC-MS/MS analysis. Type of data set: ADME, organism-based. Summed up: as §2
Data set [11] deals with T3, 5-hydroxytryptamine receptor 2C (Homo sapiens, UniProt P28335).
T3 sequence (P28335 whole entry): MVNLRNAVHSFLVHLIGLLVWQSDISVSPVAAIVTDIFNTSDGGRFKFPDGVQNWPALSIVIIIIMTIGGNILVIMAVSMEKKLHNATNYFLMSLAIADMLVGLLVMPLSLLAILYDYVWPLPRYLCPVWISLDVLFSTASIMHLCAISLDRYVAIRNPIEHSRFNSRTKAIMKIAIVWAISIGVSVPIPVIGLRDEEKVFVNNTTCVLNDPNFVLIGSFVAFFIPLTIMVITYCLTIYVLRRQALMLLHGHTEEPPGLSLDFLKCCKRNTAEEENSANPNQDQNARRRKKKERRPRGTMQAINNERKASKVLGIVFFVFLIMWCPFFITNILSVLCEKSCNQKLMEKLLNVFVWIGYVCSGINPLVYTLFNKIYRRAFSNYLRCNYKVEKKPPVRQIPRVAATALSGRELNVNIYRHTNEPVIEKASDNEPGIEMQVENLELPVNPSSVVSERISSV
Put plainly: Binding affinity to 5-HT2CR (unknown origin). Summed up: as §1

The target in data set [12] is 5-hydroxytryptamine receptor 5A (Homo sapiens, UniProt P47898). Put plainly: Binding affinity to 5-HT5AR (unknown origin). Put shortly: as §1
Data set [13] in a line: Volume of distribution in steady state in ICR mouse plasma at 1 mg/kg, iv measured upto 8 hrs by LC-MS/MS analysis. It counts as ADME, organism-based. To be noted: read-out: Vdss. Summed up:
as §2

Chain of CYP2C19 (P33261 whole entry): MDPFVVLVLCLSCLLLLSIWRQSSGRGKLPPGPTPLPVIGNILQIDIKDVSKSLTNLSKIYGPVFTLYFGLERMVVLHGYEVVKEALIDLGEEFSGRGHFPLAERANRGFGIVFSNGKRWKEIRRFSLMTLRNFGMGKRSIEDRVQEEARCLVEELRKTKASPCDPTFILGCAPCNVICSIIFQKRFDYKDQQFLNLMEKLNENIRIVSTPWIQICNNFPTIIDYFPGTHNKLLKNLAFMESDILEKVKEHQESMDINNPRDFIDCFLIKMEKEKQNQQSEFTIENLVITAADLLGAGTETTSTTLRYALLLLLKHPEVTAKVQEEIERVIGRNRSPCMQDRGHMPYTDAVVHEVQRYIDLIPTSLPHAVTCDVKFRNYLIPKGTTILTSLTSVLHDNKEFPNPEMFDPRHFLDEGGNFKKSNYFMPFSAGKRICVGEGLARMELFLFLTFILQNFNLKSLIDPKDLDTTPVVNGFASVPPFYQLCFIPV
Chain of CYP2C9 (P11712 whole entry): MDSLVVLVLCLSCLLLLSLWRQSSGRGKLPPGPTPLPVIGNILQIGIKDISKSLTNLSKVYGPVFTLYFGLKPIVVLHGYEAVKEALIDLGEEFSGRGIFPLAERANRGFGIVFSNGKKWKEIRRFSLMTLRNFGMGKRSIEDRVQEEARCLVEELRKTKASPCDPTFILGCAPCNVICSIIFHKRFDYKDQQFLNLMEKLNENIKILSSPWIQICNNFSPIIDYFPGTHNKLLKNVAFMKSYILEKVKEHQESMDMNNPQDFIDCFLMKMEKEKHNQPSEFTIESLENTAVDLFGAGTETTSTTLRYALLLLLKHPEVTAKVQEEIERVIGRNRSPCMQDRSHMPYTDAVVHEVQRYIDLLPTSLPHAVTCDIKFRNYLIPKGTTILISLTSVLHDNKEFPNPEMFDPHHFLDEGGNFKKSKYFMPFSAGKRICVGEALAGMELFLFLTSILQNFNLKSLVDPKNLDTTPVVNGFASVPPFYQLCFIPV
Chain of 5-hydroxytryptamine receptor 6 (P50406 whole entry): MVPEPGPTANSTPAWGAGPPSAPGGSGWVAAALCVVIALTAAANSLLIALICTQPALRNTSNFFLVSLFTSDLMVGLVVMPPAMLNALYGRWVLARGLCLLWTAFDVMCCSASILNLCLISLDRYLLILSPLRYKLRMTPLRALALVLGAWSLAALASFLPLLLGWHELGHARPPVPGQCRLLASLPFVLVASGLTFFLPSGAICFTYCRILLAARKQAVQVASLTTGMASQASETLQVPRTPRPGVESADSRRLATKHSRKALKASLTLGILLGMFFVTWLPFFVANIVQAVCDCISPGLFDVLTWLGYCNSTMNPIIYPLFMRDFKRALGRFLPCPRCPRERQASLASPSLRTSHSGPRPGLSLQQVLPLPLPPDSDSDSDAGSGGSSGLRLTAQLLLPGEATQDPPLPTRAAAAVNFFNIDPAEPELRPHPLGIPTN
Chain of 5-hydroxytryptamine receptor 5A (P47898 whole entry): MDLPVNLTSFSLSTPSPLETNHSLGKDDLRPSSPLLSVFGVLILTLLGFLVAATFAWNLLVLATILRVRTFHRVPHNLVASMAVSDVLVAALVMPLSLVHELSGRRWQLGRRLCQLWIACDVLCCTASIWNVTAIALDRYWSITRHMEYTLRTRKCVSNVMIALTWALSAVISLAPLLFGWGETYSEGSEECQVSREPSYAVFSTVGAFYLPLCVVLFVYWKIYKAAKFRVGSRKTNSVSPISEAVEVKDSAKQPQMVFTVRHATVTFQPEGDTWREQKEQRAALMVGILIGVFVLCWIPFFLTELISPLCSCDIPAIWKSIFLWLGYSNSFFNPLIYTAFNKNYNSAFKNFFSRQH
Chain of 5-hydroxytryptamine receptor 2A (P28223 whole entry): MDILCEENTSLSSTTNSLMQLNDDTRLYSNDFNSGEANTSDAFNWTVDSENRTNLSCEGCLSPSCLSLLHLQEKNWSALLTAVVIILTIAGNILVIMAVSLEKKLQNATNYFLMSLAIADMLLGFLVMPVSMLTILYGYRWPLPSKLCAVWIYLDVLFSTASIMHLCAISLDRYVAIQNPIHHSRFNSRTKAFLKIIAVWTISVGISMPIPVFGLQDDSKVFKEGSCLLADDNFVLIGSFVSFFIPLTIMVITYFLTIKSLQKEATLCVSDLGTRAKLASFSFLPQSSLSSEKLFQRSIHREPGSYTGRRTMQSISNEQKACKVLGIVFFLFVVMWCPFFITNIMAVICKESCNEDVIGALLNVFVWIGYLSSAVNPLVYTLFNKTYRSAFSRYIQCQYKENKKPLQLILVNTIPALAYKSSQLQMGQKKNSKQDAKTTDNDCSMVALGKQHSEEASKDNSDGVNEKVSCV

For `CCNCCc1ccc(Cl)c(-c2ccccc2OC)c1.Cl`, the Ki is 52 nM in [1]; above 10000 nM in [4]; 520 nM in data set [8]; above 10000 nM in [9]; above 10000 nM in [11]; 700 nM in [12]. For the same compound, the area under the curve AUC(0-t) at 8 h was 32.9 ng·h/mL in data set [2] and 442 ng·h/mL in data set [6]. Besides, the Time is listed as 166 s in the data set with Mus musculus [3] and 553 s with Mus musculus [7]. Moreover, the activity at 0.25 h, 10 µM is above 100% on CYP2C9 and 90.3% on CYP2C19. Further, in [5], the Tmax is 24 min. In addition, the bioavailability in [10] is 134%. Also, the Vd in data set [13] is 19.5 L/kg.

A word on the Ki: it is the dissociation constant of the complex between target and ligand, obtained from inhibition or displacement. Read a high Ki as a looser hold on the target. In general, AUC(0-t) refers to exposure summed from dosing to a finite time, without extrapolation to infinity. Read a high AUC(0-t) as high exposure. What is called Tmax is the time at which the peak concentration occurs.
